Published values of several laboratories.
Protocols differ between the studies behind these lines.
Target: Platelet-derived growth factor receptor beta (PDGFRB, Homo sapiens, UniProt P09619)

COc1ncccc1-c1cnn2ccc(N3CCN(C(=O)OC(C)C)CC3)nc12
remaining binding (binding, competition with immobilised ligand; 1 µM): 83%

Cn1cc(-c2cccc(N3CCc4c(sc5c4CC(C)(C)C5)C3=O)c2CO)cc(Nc2ccncn2)c1=O
inhibition (enzyme activity, inhibitor; 1 µM): 3%

CC(C)(C)c1cc(C=C(C#N)C#N)cc(Br)c1O
remaining activity (enzyme activity, inhibitor; 0.5 µM): 104%

N#CC1(c2ccccn2)CCN(Cc2cc(C(=O)O)c(=O)n3ccccc23)CC1
remaining binding (cell-free assay, competition with immobilised ligand; 1 µM): 100%

COCc1c(-c2cc3cc(C)cc(OC)c3s2)c2c(N)ncnn2c1CN1CCNC(=O)C1
inhibition (cell-free assay, competition with immobilised ligand; 1 µM): 86%

Nc1ncc(-c2nc(N3CCOCC3)nc(N3CCOCC3)n2)c(C(F)F)n1
remaining binding (binding, competition with immobilised ligand; 10 µM): 69%

C#Cc1n[nH]c2c(-c3cn([C@@H](C)c4ccccc4)c(=O)[nH]c3=O)cc(F)cc12
inhibition (enzyme activity, inhibitor; 0.1 µM): 3.1%

Cn1cncc1[C@](O)(COc1ccc(C#N)cc1-c1ccc(OC(F)(F)F)cc1)c1ccc(C#N)cc1
remaining binding (cell-free assay, competition with immobilised ligand; 1 µM): 100%

O=c1[nH]c2ccccc2n1C1CCN(Cc2ccc(-c3[nH]c4cc5ncnc5cc4nc3-c3ccccc3)cc2)CC1
remaining activity (enzyme activity; 0.5 µM): 102%

Cn1cc(-c2cc(F)cc(N3CCn4c(cc5c4CCCC5)C3=O)c2CO)cc(Nc2ccc(N3CCN(C4COC4)CC3)cn2)c1=O
inhibition (enzyme activity, inhibitor; 0.1 µM): 2%

C#Cc1n[nH]c2c(-c3cn([C@@H](C)c4ccccn4)c(=O)[nH]c3=O)cc(F)cc12
inhibition (enzyme activity, inhibitor; 0.1 µM): 4%
